Source: paper PMC9463105 (Chemmedchem, 2022)

Key:
[1] = Cell viability assay; format: cell-based; conditions: human, HFF cells; for viability at 7 days, 10 µM: Cell‐based assays [at 10 μM] Cell viability %, triplicate, mean
[2] = molecular target: T1, HCMV pUL89‐C (Human cytomegalovirus, UniProt P16732); assay: In vitro pUL89‐C endonuclease assay; format: biochemical; conditions: for inhibition at 10 µM: read-out: Nuclease inhibition % at 10 μM; for IC50: IC50, dose response, duplicate
T1 sequence (P16732 418-674 limits assumed): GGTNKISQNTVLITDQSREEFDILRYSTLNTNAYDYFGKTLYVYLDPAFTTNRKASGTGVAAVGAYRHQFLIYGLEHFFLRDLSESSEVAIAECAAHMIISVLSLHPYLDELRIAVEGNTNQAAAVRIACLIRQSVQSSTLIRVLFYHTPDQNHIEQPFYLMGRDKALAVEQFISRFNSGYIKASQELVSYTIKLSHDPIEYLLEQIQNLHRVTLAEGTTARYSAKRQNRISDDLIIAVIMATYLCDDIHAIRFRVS

[3] = molecular target: T2, pUL89‐C (Human cytomegalovirus, UniProt P16732); assay: pUL89‐C thermal shift assay; format: binding, Human cytomegalovirus (HCMV); conditions: 20 μM compound, compared to DMSO control
T2 sequence (P16732 418-674 limits assumed): T1 sequence (P16732 418-674 limits assumed)
Outline: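 pUL89-C was expressed in E. coli and Ni-purified via a C-terminal His tag. Test compound (20 μM) was incubated with 4 μg of this protein in 5 mM MnCl2, 30 mM Tris pH 8, 50 mM NaCl for 25 min at room temperature, with 1% DMSO final. Sypro Orange was the dye. ΔTm is the mean derivative Tm vs DMSO vehicle, triplicates, with at least two independent determinations.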

[4] = system: HCMV ADCREGFP virus; assay: HCMV replication assay; format: cell-based, Human cytomegalovirus (HCMV); conditions: HFF cells, triplicate, mean

Structure (SMILES) | CC50 at 7 days [1] [µM] | inhibition at 10 µM [2] [%] | viability at 7 days, 10 µM [1] [%] | ΔTm (thermal shift) [3] | IC50 [2] [µM] | Cell‐based assays [at 10 μM] Inhibition % [4]
Nc1nc(O)c2ncn(COC(CO)CO)c2n1 [Compound 1, ganciclovir, reference compound] | > 50 |  |  |  |  | 
COC(=O)c1nc(Cl)c2cccnc2c1O [Compound 13] |  | 16 ± 2.5 | 96 ± 1 |  |  | 
O=C(O)c1nc(-c2ccc(C(F)(F)F)cc2)c2cccnc2c1O [Compound 14] |  | 19 ± 0.1 | 97 ± 0.9 |  |  | 
O=C(NCc1ccc(F)cc1)c1nc(Cl)c2cccnc2c1O [Compound 15a] | 60 ± 2.4 | 49 ± 4.7 | 97 ± 2.3 | > 0 | 4.3 ± 1.2 | 
O=C(NCc1ccc(Cl)c(Cl)c1)c1nc(Cl)c2cccnc2c1O [Compound 15b] | > 50 | 33 ± 5.3 | 95 ± 1 |  | 13 ± 3.8 | 
O=C(NCc1ccc(F)c(Cl)c1)c1nc(Cl)c2cccnc2c1O [Compound 15c] |  | 15 ± 2 | 100 ± 5.7 |  |  | 
Cc1ccc(CNC(=O)c2nc(Cl)c3cccnc3c2O)cc1 [Compound 15d] | > 50 | 66 ± 13 | 96 ± 1.5 | > 0 |  | 
COCCNC(=O)c1nc(Cl)c2cccnc2c1O [Compound 15f] |  | 51 ± 14 | 96 ± 2.1 |  | 5.7 ± 0.39 | insignificant
Cc1ccc(CNC(=O)c2nc(-c3ccccc3)c3cccnc3c2O)cc1 [Compound 16a] | > 100 | 71 ± 2.4 | 99 ± 2.6 | > 0 |  | 
COc1cccc(-c2nc(C(=O)NCc3ccc(C)cc3)c(O)c3ncccc23)c1 [Compound 16b] | > 60 | 52 ± 3.6 | 76 ± 1.7 |  | 24 ± 5.4 | 
O=C(NCc1ccc(F)cc1)c1nc(-c2ccccc2F)c2cccnc2c1O [Compound 16d] |  | 17 ± 8.7 | ≤ 70 |  |  | 
O=C(NCc1ccc(F)cc1)c1nc(-c2cccc(Cl)c2)c2cccnc2c1O [Compound 16e] |  | 8.2 ± 1.9 | ≤ 70 |  |  | 
